Measured values from the RNAGym collection of RNA variant scans (doi:10.1126/science.aae0568).
Fewer inactive variants are shown than the library holds.

B1: tRNA (parent)
chain: GUUCCGUUGGCGUAAUGGUAACGCGUCUCCCUCCUAAGGAGAAGACUGCGGGUUCGAGUCCCGUACGGAACG

Variants of: B1
Experiment: yeast fitness relative to wild type (ratio to wild type); higher = fitter; tRNA-Arg(CCU), competitive growth, 37 C, YPD
Method in brief: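 Start and end populations of a pooled competition were compared by 100-nucleotide paired-end sequencing of gene amplicons. The Saccharomyces cerevisiae strains carried tRNA-Arg(CCU) gene variants at the native genomic locus, synthesised with a 3% per-site mutation rate at 69 sites, and competed in YPD at 37°C for 24 hours in six parallel replicates. Darwinian fitness relative to wild type was based on the change in genotype frequencies. Genotypes required ≥ 100 starting reads, and estimates < 0.5 were set to 0.5.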

| Variant | yeast fitness |
| --- | --- |
| GUUCCGUUGGCGUAAUGGUCACCCGUCUCCCUCAUAAGGAGAAGACUGCGGGUUCGAGUCCCGUACAGAACG [A20C G23C C34A G67A] | ≤ 0.5 |
| GUUCCGUUGGCGUAAUGGUCACGCAUCCCCCUCCUAAGGAGAAAACUGCGGGUUCGAGUCCCGUACGGAACG [A20C G25A U28C G44A] | 0.553 |
| GUUCCGUUGGCGUAAUGGUCACGCAUCUCCCUCCUAAGGAGAAAACUGCGGGUUCGAGUCCCGUACGGAACG [A20C G25A G44A] | 0.85 |
| GUUCCGUUGGCGUAAUGGUCACGCGUCUCCCUCCUAAAGAGAAGACUGCGGGUUAGAGUCCCGUAUGGAACG [A20C G38A C55A C66U] | ≤ 0.5 |
| GUUCCGUUGGCGUAAUGGUCACGCGUCUCCCUCCUAAGGAGAAGACUGCGGGUUCGAGUCCCGUACAGAACG [A20C G67A] | 0.873 |
| GUUCCGUUGGCGUAAUGGUCACGCGUCUCCCUCCUAAGGAGAAGACUGCGGGUUCGAGUCCCGUACCGAACG [A20C G67C] | 0.654 |
| GUUCCGUUGGCGUAAUGGUCACGCGGCUCCCUCCUAAGGAGAUGACUGCGGGUUCGAGUCCCGUACGGAACG [A20C U26G A43U] | ≤ 0.5 |
| GUUCCGUUGGCGUAAUGGUCACGCGCCUCCCUCCUAAGGAGAAGACUGCGGGUUCGAGUCCCGUACGGAACG [A20C U26C] | 0.883 |
| GUUCCGUUGGCGUAAUGGUCACGCGUCGCCCUCCUAAGGAGAAGACCGCGGGUUCGAGUCCCGUACGCAACG [A20C U28G U47C G68C] | ≤ 0.5 |
| GUUCCGUUGGCGUAAUGGUCACGCGUCUCCCUCCUAAGGAGAAGACUGCGGGUUCCAGUCCCGUACGGAACG [A20C G56C] | 0.625 |
| GUUCCGUUGGCGUAAUGGUCACGCGUCUCCCUCCUAAGGAGAAGACUGCGGGUUCGAGUCCCGUAUGGAACG [A20C C66U] | 0.931 |
| GUUCCGUUGGCGUAAUGGUCACGCGUCUCCCUCCUAAGGAGAAGACUGCGGGUUCGAGUCCCGUAGGGAACG [A20C C66G] | 0.766 |
| GUUCCGUUGGCGUAAUGGUCACUCGUCUCCCUCCUAAGGAGAAGACUGCGGGUUCGAGUACCGUACGGAACG [A20C G23U C60A] | 0.676 |
| GUUCCGUUGGCGUAAUGGUCACGCGUCUCCCUCCUAAAGAGAAGACUGAGGGUUCGACUCCCGUGCGACACG [A20C G38A C49A G58C A65G G68A A69C] | 0.589 |
| GUUCCGUUGGCGUAAUGGUCACGCGUCUCCCUCCUAAGGAGAAGACUCCGGGUUCGGGUCCCGUACGGAACG [A20C G48C A57G] | 0.545 |
| GUUCCGUUGGCGUAAUGGUCACGCGUCUCCCUCCUAAGGAGAAGACUGCGCGUUCGAGUCCCGUACGGAACG [A20C G51C] | 0.541 |
| GUUCCGUUGGCGUAAUGGUCACGCGUCUCCCUCCUAAGGAGAAGACUGCGAGUUCGAGUCCCGUACGGAACG [A20C G51A] | 0.815 |
| GUUCCGUUGGCGUAAUGGUCACGCGUCUCCCUCCUAAGAAGAAGACUGCGGGUACGAGUCCCGUACGGAACG [A20C G39A U54A] | 0.599 |
| GUUCCGUUGGCGUAAUGGUCACACGUCUCACUCCUAAGGUGAAGACUGCGGGUUCGAGUCCCGUACGGAACG [A20C G23A C30A A40U] | ≤ 0.5 |

| Variant | yeast fitness |
| --- | --- |
| GUUCCGUUGGCGUAAUGGUCACGCGUCCCCCUCCUAAGGAAAAGACUGCGGGUUCGAGUCCCGUACGGAACG [A20C U28C G41A] | 0.592 |
| GUUCCGUUGGCGUAAUGGUCACACGUCUCCCUCCUAAGGAGAAGACUGCGGGUUGGAGUCCCGUACGGAACG [A20C G23A C55G] | 0.593 |
| GUUCCGUUGGCGUAAUGGUCACGCGUCUCCCUCCUAAGCAGAAGACUGCGGGUUCGAGUCUCGUACGGAACG [A20C G39C C61U] | ≤ 0.5 |
| GUUCCGUUGGCGUAAUGGUCACCCGUAUCCCUCCUAAGGAGAAGACUGCGGGUUCGAGUCCCGUACGGAACG [A20C G23C C27A] | 0.574 |
| GUUCCGUUGGCGUAAUGGUCACGCGUCACCGUCCUAAGGAGAAGACUGCGGGUUAGAGUCCCGUACGCAACG [A20C U28A C31G C55A G68C] | ≤ 0.5 |
| GUUCCGUUGGCGUAAUGGUCACGCGUCUCCCUCCUAAGGACCAGACUGCGGGUUCAAGUCCCGCACGGAUCG [A20C G41C A42C G56A U64C A70U] | ≤ 0.5 |
| GUUCCGUUGGCGUAAUGGUCACGCGGCUCCCUCCUCAUGAGAAGACUGCGGGUUCGAGUCCCGUACGGAACG [A20C U26G A36C G38U] | ≤ 0.5 |
| GUUCCGUUGGCGUAAUGGUCACGCGUCGCCCUCCUAAGGAGAAGACCGCGGGUUCGAGUCCCGUAUGGAACG [A20C U28G U47C C66U] | ≤ 0.5 |
| GUUCCGUUGGCGUAAUGGUCACGCGUCCCACUCCUAAGGAGAACGCUGCGGGUUAGAGUCCCGUACGGAACG [A20C U28C C30A G44C A45G C55A] | ≤ 0.5 |
| GUUCCGUUGGCGUAAUGGUCACGCGGCUCCCUCCUCAUGAGAAGACUGCGGGUUCGAGUCCCGUUCGGAACG [A20C U26G A36C G38U A65U] | ≤ 0.5 |
| GUUCCGUUGGCGUAAUGGUCACGCGUCUCCCACCUAAGGAGAAGACUGCGGGUUCGAGUCCCGAUCGGAACG [A20C U32A U64A A65U] | 0.558 |
| GUUCCGUUGGCGUAAUGGUCACGCAUCUCCCUCCUAAGGAGAACACUGCGGGUUCGAGUCCCGUACGAAACG [A20C G25A G44C G68A] | 0.523 |
| GUUCCGUUGGCGUAAUGGUCACGCGACUCCCUCGUAAGGAGAAGAGUGCGGGUUCGAGUCCCGUACGGAACG [A20C U26A C34G C46G] | 0.595 |
| GUUCCGUUGGCGUAAUGGUCACACGUCUCCCUCCUAAGGAGAGGACUGCGGGUUGGAGUACCGUACGGAACG [A20C G23A A43G C55G C60A] | ≤ 0.5 |
| GUUCCGUUGGCGUAAUGGUCACGCGUCUCCCUCCUAACGAGAAGACUGCGGGUUCGAGUCCCAUACGGACCG [A20C G38C G63A A70C] | ≤ 0.5 |
| GUUCCGUUGGCGUAAUGGUCACGCGUCUCCCACCUAUGGAGAAGACUGCGGGUUCGAGUCCCGUACGGAACG [A20C U32A A37U] | ≤ 0.5 |
| GUUCCGUUGGCGUAAUGGUCACGCGUCUCCCUCCUAACGAGAAGACUGCGGGUUCGAGUCCCGUACGGACCG [A20C G38C A70C] | ≤ 0.5 |
| GUUCCGUUGGCGUAAUGGUCACGCGCUUCCCUCCUAAGGAGAAGACUGCGGGUUCGAGUCCCGUACAGAACG [A20C U26C C27U G67A] | ≤ 0.5 |
| GUUCCGUUGGCGUAAUGGUCACGCGACUCCCUCGUGAGGAGAAGAGUGCGGGUUCGAGUCCCGUACGGAACG [A20C U26A C34G A36G C46G] | ≤ 0.5 |
